Diaph inh CS: diaphorase inhibitors and chemical oxidizers, primary screen, counter-screen for diaphorase-coupled primary assays, biochemical, uHTS, resorufin fluorescence; diaphorase resazurin-to-resorufin fluorescence, NADH, 16 min; bacterial (C. kluyveri) enzyme, not human; inhibition, % at 20 µM; hit rate 0.69% among 190,000;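 active means primary screen inhibition at 20 µM above a set limit, cut at about 50% in these data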;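 further: plate controls were DMSO with full reaction for no effect and wells lacking NADH for full effect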
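Benchmarks: positive control wells lacking NADH, neutral wells with DMSO only. System: bacterial diaphorase enzyme (C. kluyveri). Input: 0.14 U/mL diaphorase, enzyme working solution. Detection: resorufin fluorescence, excitation 544 nm, emission 590 nm. Times: 16-min room-temperature incubation before reading.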
Diaphorase act: compounds boosting diaphorase resazurin reduction – biochemical, uHTS, resorufin fluorescence, counter-screen for diaphorase-coupled primary assays, primary screen; Diaphorase/resazurin coupled assay, 16 min; stronger effect = higher value; 1 = vehicle wells, 0 = NADH-free wells; activation factor at 20 µM; hit rate 0.005% among 190,000; AID 1229, 2008;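 active means diaphorase activity raised at least twofold by the compound at 20 µM; inactive means activation factor below 2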
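Assay system: bacterial diaphorase enzyme (C. kluyveri) / Input: enzyme 0.07 U/mL final / Medium: 50 mM HEPES pH 7.4 with 4.542 mM MgCl2, 0.005% Tween 20 / Doses: single compound dose of 20 µM, 1% DMSO final / Incubation: 16 min enzyme reaction, ambient temperature / Signal: fluorescence, excitation 544 nm and emission 590 nm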
PfG6PD inh: PfG6PD enzyme inhibitors, primary screen, biochemical, fluorescence intensity, uHTS. glucose-6-phosphate dehydrogenase-6-phosphogluconolactonase (Plasmodium falciparum 3D7). PfGluPho enzyme, NADPH resazurin-diaphorase fluorescence. inhibition, % at 20 µM. hit rate 0.78% among 350,000. AID 504690, 2011;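 active means inhibition reaching at least a set limit at 20 µM in the primary screen, cut at about 59% in these data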;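 further: 0% = DMSO wells with substrate and 100% = DMSO wells lacking glucose-6-phosphate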
G6PDH counter: L. mesenteroides G6PDH inhibitors, counter-screen for G6PDH-coupled screening assays, biochemical, Leuconostoc mesenteroides enzyme. hit rate 0.12% among 200,000. AID 1020, 2008. glucose-6-phosphate dehydrogenase [Leuconostoc mesenteroides]. inhibition, % at 5 µM. Purified L. mesenteroides G6PDH, diaphorase/resazurin coupled fluorescence, 45 min
Lmaj promast: Leishmania major promastigote growth inhibition, primary screen; Leishmania major promastigotes, resazurin fluorescence viability; inhibition, % at 10 µM; hit rate 9% among 200,000;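 further: promastigotes grown with compound for 44 hours at 28 °C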
DTT redox prof: compounds producing H2O2 with reducing agent – biochemical, NIH compound library profiling, artefact control for MLSCN library redox annotation, primary screen; DTT-dependent redox cycling H2O2, phenol red/HRP absorbance; 100% = 100 µM peroxide control, 0% = buffer; activation, % at 10 µM; hit rate 0.03% among 200,000; AID 878, 2007;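 active means activation of at least 50% relative to the plate's high and low controls in the primary single-dose screen; inactive means activation below 50%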;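 further: compound incubated with DTT at 0.8 mM final as the reducing agent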
An asterisk follows results filed as active; x = no result given. The entries come from a sample that favours hits as a whole. Unless noted, no stated cut-off is given here; in the data, active means inhibition above about 50%; inactive means the rest.

SMILES | Diaph inh CS | Diaphorase act | PfG6PD inh | G6PDH counter | Lmaj promast | DTT redox prof
[O-]/[N+](=C/c1ccco1)c1ccccc1 | x | x | 18 | x | x | x
CC(NS(=O)(=O)c1ccccc1)C(=O)Nc1ccc2c(c1)OCCO2 (centres undefined) | x | x | 4 | x | x | x
CCc1nc2oc3ccc(C)cc3c(=O)c2cc1C(=O)OC | x | x | 16 | x | x | x
Cc1cc(/C=N/n2cnnc2)c(C)n1-c1ccc(OCc2ccc(Cl)cc2)cc1 | -10 | 1.1 | 31 | -1 | 98* | 0
CCOc1ccccc1NC(=O)/C(C#N)=C/c1c(C)nn(-c2ccc(F)cc2)c1Cl | 1 | 1 | -14 | -1 | 73* | x
CCN(CC(=O)NC1CCS(=O)(=O)C1)S(=O)(=O)c1ccc2ccccc2c1 (centres undefined) | 18 | 0.8 | -14 | 5 | -5 | 0
OC(COc1ccccc1)CN1CCCCCC1 (centres undefined) | 4 | 1 | -10 | 6 | -1 | 0
Cc1cccc2cc(C(c3nnnn3CC3CCCO3)N3CCc4ccccc4C3)c(=O)[nH]c12 (centres undefined) | 55* | 0.4 | 8 | 22 | 27 | 0
Cc1cccc(-c2nc(Nc3ccc(N4CCOCC4)cc3)c3ccccc3n2)c1 | 12 | 0.9 | 28 | 0 | 74* | 0
CN(C(=O)COC(=O)CNC(=O)c1ccc(Cl)cc1Cl)c1ccccc1 | 0 | 1 | -10 | 9 | -5 | -1
CCCOC(=O)/C=C/c1c(C)[nH]c(=O)[nH]c1=O | 8 | 0.9 | -5 | 9 | 1 | 0
Cc1ccc(C(OCC(C)(C)C[N+](C)(C)C)c2ccccc2)cc1 (centres undefined) | -10 | 1.1 | 19 | 3 | 100* | -1
CC(C)CN(C(=O)c1nn(C)c(=O)c2ccccc12)c1nc2ccccc2s1 | 24 | 0.8 | -2 | 3 | 52* | 0
Nc1nnc(SCC(=O)NN2C(=O)NC3(CCCCC3)C2=O)s1 | 10 | 0.9 | -7 | 8 | 60* | x
COc1ccc(C(=O)Nc2ccccc2C(=O)NC(Cc2ccc(O)cc2)C(=O)NNC(=O)c2ccccc2)cc1 (centres undefined) | 21 | 0.8 | 5 | -28 | 62* | 0
CCCCCCN=C(C)c1ccccc1O | x | x | 1 | x | x | x
Nc1cccn2c(-c3ccc(Cl)cc3)cnc12 | 18 | 0.8 | 49 | 5 | 73* | 0
CCN(CC)c1cc(C)c2cc(NC(=O)c3ccc(Br)o3)ccc2n1 | 33 | 0.7 | 14 | 20 | 80* | 3
COc1ccc(SC[C@H](C)CN2CC[C@H](C(C)(C)C)CCC2=O)cc1 | x | x | -10 | x | x | x
O=C(CCN1C(=O)/C(=C/c2ccccc2F)SC1=S)NCCCn1ccnc1 | x | x | 2 | x | x | x
Oc1c(C(c2ccccn2)N2CCC(Cc3ccccc3)CC2)cc(Cl)c2cccnc12 (centres undefined) | 27 | 0.7 | 3 | 17 | 99* | 3
Cc1ccc(C)c(NC(=S)N2CCC(N(C)CC3CCCO3)CC2)c1 (centres undefined) | -7 | 1.1 | -3 | -5 | 91* | 0
O=C(NC(=S)Nc1ccccc1N1CCCC1)c1ccccc1[N+](=O)[O-] | 12 | 0.9 | 13 | -10 | 12 | 0
Cn1c(=NC(=O)COc2ccccc2)sc2ccccc21 | 0 | 1 | 11 | 7 | -3 | -1
CCN(CC)S(=O)(=O)c1cc(C(=O)Nc2cccnc2Cl)ccc1Cl | -5 | 1 | 0 | 3 | 0 | -2
SMILES | Diaph inh CS | Diaphorase act | PfG6PD inh | G6PDH counter | Lmaj promast | DTT redox prof
O=C(c1ccc(F)cc1)N1CCCCC(S(=O)(=O)c2ccccc2)C1=O (centres undefined) | 1 | 1 | 0 | 0 | -2 | 1
Cc1cccc(C)c1NC(=O)CSc1nc2[nH]c(=O)cc(O)c2s1 | x | x | 13 | x | x | x
CSc1nc(N)nc2c1ncn2CC(=O)NCCNc1ccc([N+](=O)[O-])cn1 | x | x | 8 | x | x | x
CCc1cccc(CC)c1-n1c(SCC(=O)N2CCCc3ccccc32)nc(O)cc1=O | x | x | -19 | x | x | x
COc1ccccc1NC(=O)Nc1ccncc1 | 4 | 1 | -8 | -1 | 97* | 0
C[C@H](NC(=O)c1ccco1)C(=O)Nc1nc(-c2ccccn2)cs1 | x | x | 16 | x | x | x
CCCc1nnc(SCC(=O)Nc2nc(C)cs2)n1CCOC | x | x | -14 | x | x | x
O=C(N/N=C/c1cccc([N+](=O)[O-])c1)c1cc[n+](CCO)cc1 | x | x | -7 | x | x | x
CC(C)CCN(C)C1CCN(S(=O)(=O)c2ccc(F)cc2)CC1 | 25 | 0.8 | -2 | -6 | 95* | 0
Cc1ccccc1NC(=O)c1ccc([N+](=O)[O-])o1 | 6 | 0.9 | 17 | 2 | 69* | -1
CCCCNC(=O)C1CCN(C/C(C)=C/c2ccccc2)CC1 | 8 | 0.9 | -9 | 6 | 91* | 0
CCOc1ccc(C(=O)OCC(=O)N(Cc2ccccc2)Cc2ccccc2)cc1OC | x | x | 3 | x | x | x
CCCCCCCCNc1ncnc2ccccc12 | 7 | 0.9 | 9 | 6 | 77* | 0
Cc1nn(-c2ccccc2)c(C)c1C(=O)OCC(=O)Nc1ccccc1F | x | x | 4 | x | x | x
Cc1c(-c2ccccc2)oc2c(C(=O)OCC(=O)Nc3ccc(C(N)=O)cc3)cccc2c1=O | 25 | 0.7 | -15 | 0 | 53* | x
CC(CS(=O)(=O)c1ccc2ccccc2c1)N1CCN(C2CCCCC2)CC1 (centres undefined) | x | x | x | x | 82* | 1
COc1ccccc1CNC(=O)CCCc1cn(C)c2ccccc12 | x | x | -13 | x | x | x
Nc1c(C(=O)Nc2ccc(Cl)c(Cl)c2)sc2nc(-c3cccnc3)ccc12 | 24 | 0.8 | x | 15 | 59* | 0
N#CC1=C(N)OC2=C(C(=O)CCC2)[C@]12C(=O)N(CC(N)=O)c1ccccc12 | 14 | 0.9 | 4 | 5 | 0 | 2
O=S(=O)(c1ccccc1)N1CCN(C2CCN(Cc3ccccc3)CC2)CC1 | 12 | 0.9 | -8 | 5 | 96* | 0
CCc1[nH]c(=O)c(C#N)c2c1CCCC2 | -10 | 1.1 | 3 | -2 | -4 | -1

Bioassay records from PubChem BioAssay.
